From ChEMBL document CHEMBL5653625, “P21-Activated Kinase Inhibitors FRAX486 and IPA3: Inhibition of Prostate Stromal Cell Growth and Effects on Smooth Muscle Contraction in the Human Prostate” (PLoS One, 2016)
Calls of active or inactive are those of the source. The calls are words filed in the database; no cut-off is given here.

Columns and labels:
Homo sapiens [1] = organism: Homo sapiens; test: Inhibition of phenylephrine induced prostate cancer patient derived human Prostate gland strips contraction assessed as reduction in KCl-induced contraction at 300 uM by organ-bath analysis; assay type: functional, tissue-based
Summary of the method: (§1)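 Human prostate strips (6 x 3 x 3 mm) in aerated (95% O2/5% CO2) Krebs-Henseleit, 37°C, pH 7.4, resting tone 4.9 mN after 45 min equilibration; reference contraction to 80 mM KCl, washout, then inhibitor or DMSO added before cumulative noradrenaline, phenylephrine or endothelin concentration-response curves or EFS frequency-response curves; tension expressed as % of KCl contraction.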

WPMY-1 [2] = test: Inhibition of actin filament organization in human WPMY-1 cells at 1 uM incubated for 24 hrs by FITC-coupled phalloidin staining based laser scanning microscopy; assay type: functional, cell-based
Summary of the method: (§2)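 Serum-starved WPMY-1 cells grown on chamber slides with inhibitor (1–10 µM) or DMSO for 24 h, then stained for F-actin with FITC-labeled phalloidin and imaged by laser scanning confocal microscopy; filament bundles, protrusions and cell shape judged visually against solvent controls; representative images from 5 independent experiments.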

Homo sapiens [3] = organism: Homo sapiens; test: Inhibition of electric field stimulation induced prostate cancer patient derived human Prostate gland strips contraction assessed as reduction in KCl-induced contraction at 100 uM by organ-bath analysis; assay type: functional, tissue-based; summary of the method: as §1
WPMY-1 [4] = test: Inhibition of actin filament organization in human WPMY-1 cells assessed as degeneration of protrusions at 1 uM incubated for 24 hrs by FITC-coupled phalloidin staining based laser scanning microscopy; assay type: functional, cell-based; summary of the method: as §2
WPMY-1 [5] = test: Inhibition of actin filament organization in human WPMY-1 cells at 1 to 10 uM incubated for 24 hrs by FITC-coupled phalloidin staining based laser scanning microscopy; assay type: functional, cell-based; details: dose 1-10 µM; summary of the method: as §2
Homo sapiens [6] = organism: Homo sapiens; test: Inhibition of noradrenaline induced prostate cancer patient derived human Prostate gland strips contraction assessed as reduction in KCl-induced contraction at 300 uM by organ-bath analysis; assay type: functional, tissue-based; summary of the method: as §1
[7] = Inhibition of actin filament organization in human WPMY-1 cells assessed as rounded cell shape without protrusion at 5 to 10 uM incubated for 24 hrs by FITC-coupled phalloidin staining based laser scanning microscopy; assay type: functional; details: dose 5-10 µM; summary of the method: as §2
[8] = Cytotoxicity against human WPMY-1 cells assessed as cell survival rate at 1 uM incubated for 24 to 72 hrs by WST-8 assay; assay type: toxicity, cell-based; details: time 24-72 hrs, read-out: Survival
Summary of the method: (§3)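 WPMY-1 human prostate stromal cells kept in RPMI 1640 with 10% FCS and 1% penicillin/streptomycin, 37°C, 5% CO2; switched to FCS-free medium before treatment. Seeded 20,000 cells/well, grown 24 h, then exposed to inhibitor or DMSO (1, 5, 10 µM) for 24, 48 or 72 h with separate controls per period. WST-8 (CCK-8) added, absorbance 450 nm after 2 h at 37°C; 5 independent experiments, means ±SEM.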

[9] = Cytotoxicity against human WPMY-1 cells assessed as reduction in cell proliferation at 1 to 10 uM incubated for 24 hrs by EdU incorporation assay; assay type: toxicity, cell-based; set-up: scale not given: the % may be the effect or the level left; details: wpmy-1, 24 h, dose 1-10 µM
Homo sapiens [10] = organism: Homo sapiens; test: Inhibition of electric field stimulation induced prostate cancer patient derived human Prostate gland strips contraction assessed as reduction in KCl-induced contraction at 300 uM at 32 Hz frequency by organ-bath analysis; assay type: functional, tissue-based; summary of the method: as §1
[11] = Cytotoxicity against human WPMY-1 cells assessed as reduction in cell viability at 1 to 10 uM incubated for 24 hrs by WST-8 assay; assay type: toxicity, cell-based; details: wpmy-1, 24 h, dose 1-10 µM
[12] = Cytotoxicity against human WPMY-1 cells assessed as cell survival rate at 10 uM incubated for 48 to 72 hrs by WST-8 assay; assay type: toxicity, cell-based; details: time 48-72 hrs, read-out: Survival; summary of the method: as §3
[13] = Cytotoxicity against human WPMY-1 cells assessed as reduction in cell viability at 1 to 10 uM incubated for 24 to 72 hrs by WST-8 assay; assay type: toxicity, cell-based; details: wpmy-1, 10 µM, TDE = time-dependent effect, dose lower 1 µM, time lower 24 hrs, dose upper 10 µM, time upper 72 hrs
WPMY-1 [14] = test: Inhibition of actin filament organization in human WPMY-1 cells assessed as reduction in degree of actin polymerization at 1 uM incubated for 24 hrs by FITC-coupled phalloidin staining based laser scanning microscopy; assay type: functional, cell-based; summary of the method: as §2
[15] = Effect on DISC1 knockdown-elicited synaptic changes in rat cortical neurons assessed as prevention of spine size reduction preincubated for 60 mins followed by APV WD solution addition and measured after 20 mins by immunofluorescence analysis; assay type: functional, cell-based; details: cortical neurone
[16] = molecular target: Serine/threonine-protein kinase PAK 3 (Homo sapiens, UniProt O75914); test: Inhibition of full length PAK3 (unknown origin) assessed s reduction in substrate phosphorylation using peptide as substrate by FRET based Z-LYTE kinase assay
Chain of Serine/threonine-protein kinase PAK 3 (O75914 whole entry): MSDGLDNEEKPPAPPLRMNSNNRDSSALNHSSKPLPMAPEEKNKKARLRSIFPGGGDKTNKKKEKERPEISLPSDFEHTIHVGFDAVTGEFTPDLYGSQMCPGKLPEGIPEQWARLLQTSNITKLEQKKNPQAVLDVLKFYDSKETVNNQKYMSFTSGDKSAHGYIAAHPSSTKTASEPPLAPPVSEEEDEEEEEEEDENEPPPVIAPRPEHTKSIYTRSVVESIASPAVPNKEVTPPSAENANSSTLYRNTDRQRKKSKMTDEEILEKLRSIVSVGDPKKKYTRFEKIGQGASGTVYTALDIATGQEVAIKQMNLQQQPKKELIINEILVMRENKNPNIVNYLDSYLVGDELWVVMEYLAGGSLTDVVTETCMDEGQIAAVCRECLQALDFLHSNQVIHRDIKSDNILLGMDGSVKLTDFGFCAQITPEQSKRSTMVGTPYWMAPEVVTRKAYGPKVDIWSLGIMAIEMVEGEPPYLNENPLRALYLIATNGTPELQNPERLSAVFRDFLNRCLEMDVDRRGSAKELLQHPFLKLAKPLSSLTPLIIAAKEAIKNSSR

Homo sapiens [17] = organism: Homo sapiens; test: Inhibition of phenylephrine induced prostate cancer patient derived human Prostate gland strips contraction assessed as reduction in KCl-induced contraction at 30 uM by organ-bath analysis; assay type: functional, tissue-based; summary of the method: as §1
Homo sapiens [18] = organism: Homo sapiens; test: Inhibition of electric field stimulation induced prostate cancer patient derived human Prostate gland strips contraction assessed as reduction in KCl-induced contraction at 10 uM by organ-bath analysis; assay type: functional, tissue-based; summary of the method: as §1
[19] = molecular target: Serine/threonine-protein kinase PAK 2 (Homo sapiens, UniProt Q13177); test: Inhibition of full length PAK2 (unknown origin) assessed s reduction in substrate phosphorylation using peptide as substrate by FRET based Z-LYTE kinase assay
Chain of Serine/threonine-protein kinase PAK 2 (Q13177 whole entry): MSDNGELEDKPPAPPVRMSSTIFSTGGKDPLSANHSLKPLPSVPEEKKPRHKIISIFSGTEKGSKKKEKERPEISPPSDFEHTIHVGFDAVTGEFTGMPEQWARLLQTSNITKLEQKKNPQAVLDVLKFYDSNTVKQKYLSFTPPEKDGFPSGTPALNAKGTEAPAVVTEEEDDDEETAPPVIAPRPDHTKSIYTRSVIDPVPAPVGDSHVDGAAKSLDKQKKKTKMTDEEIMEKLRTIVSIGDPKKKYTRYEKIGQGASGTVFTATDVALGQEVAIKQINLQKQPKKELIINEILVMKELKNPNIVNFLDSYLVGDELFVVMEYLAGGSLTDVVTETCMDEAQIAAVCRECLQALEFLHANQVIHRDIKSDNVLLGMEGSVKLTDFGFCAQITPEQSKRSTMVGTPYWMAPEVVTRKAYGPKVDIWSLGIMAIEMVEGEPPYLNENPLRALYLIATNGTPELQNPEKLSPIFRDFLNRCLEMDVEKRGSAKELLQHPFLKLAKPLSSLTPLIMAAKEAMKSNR

Homo sapiens [20] = organism: Homo sapiens; test: Inhibition of endothelin-2 induced prostate cancer patient derived human Prostate gland strips contraction assessed as reduction in KCl-induced contraction at 30 uM by organ-bath analysis; assay type: functional, tissue-based; summary of the method: as §1
[21] = Cytotoxicity against human WPMY-1 cells assessed as cell survival rate at 5 to 10 uM incubated for 48 to 72 hrs by WST-8 assay; assay type: toxicity, cell-based; details: dose lower 5 µM, time lower 48 hrs, dose upper 10 µM, time upper 72 hrs, read-out: Survival; summary of the method: as §3
Homo sapiens [22] = organism: Homo sapiens; test: Inhibition of noradrenaline induced prostate cancer patient derived human Prostate gland strips contraction assessed as reduction in KCl-induced contraction at 30 uM by organ-bath analysis; assay type: functional, tissue-based; summary of the method: as §1
Homo sapiens [23] = organism: Homo sapiens; test: Inhibition of electric field stimulation induced prostate cancer patient derived human Prostate gland strips contraction assessed as reduction in KCl-induced contraction at 30 uM at 2 to 32 Hz frequency by organ-bath analysis; assay type: functional, tissue-based; summary of the method: as §1
Homo sapiens [24] = organism: Homo sapiens; test: Inhibition of endothelin-1 induced prostate cancer patient derived human Prostate gland strips contraction assessed as reduction in KCl-induced contraction at 10 uM by organ-bath analysis; assay type: functional, tissue-based; summary of the method: as §1
Homo sapiens [25] = organism: Homo sapiens; test: Inhibition of endothelin-1 induced prostate cancer patient derived human Prostate gland strips contraction assessed as reduction in KCl-induced contraction at 30 uM by organ-bath analysis; assay type: functional, tissue-based; summary of the method: as §1
[26] = Cytotoxicity against human WPMY-1 cells assessed as cell survival rate at 1 uM incubated for 24 hrs by WST-8 assay; assay type: toxicity, cell-based; details: read-out: Survival; summary of the method: as §3

## Oc1ccc2ccccc2c1SSc1c(O)ccc2ccccc12
Homo sapiens [1]
  inhibition: inactive
WPMY-1 [2]
  inhibition: Active
Homo sapiens [3]
  inhibition: inactive
WPMY-1 [4]
  inhibition: Active
WPMY-1 [5]
  inhibition: Dose-Dependent Effect
Homo sapiens [6]
  inhibition: inactive
[7]
  inhibition (INH): 100%
[8]
  viability at 1 µM: 55%
[9]
  Activity: 41%
Homo sapiens [10]
  inhibition: Active
[11]
  Activity: Dose-Dependent Effect
[12]
  viability at 10 µM: 1%
[13]
  Activity: Tde
WPMY-1 [14]
  inhibition: Active

## CCn1c(=O)c(-c2ccc(Cl)cc2Cl)cc2cnc(Nc3ccc(N4CCNCC4)c(F)c3)nc21
[15]
  EC50: 500 nM
WPMY-1 [2]
  inhibition: Active
[16]
  IC50: 10 nM
Homo sapiens [17]
  inhibition: inactive
Homo sapiens [18]
  inhibition: inactive
[19]
  IC50: 10 nM
WPMY-1 [4]
  inhibition: Active
WPMY-1 [5]
  inhibition: Dose-Dependent Effect
Homo sapiens [20]
  inhibition: Active
[21]
  viability at up to 10 µM: 1%
[7]
  inhibition (INH): 100%
Homo sapiens [22]
  inhibition: inactive
[9]
  Activity: 45%
Homo sapiens [23]
  inhibition: Active
Homo sapiens [24]
  inhibition: inactive
Homo sapiens [25]
  inhibition: Active
[11]
  Activity: Dose-Dependent Effect
[26]
  viability at 24 h, 1 µM: 55%
[13]
  Activity: Tde
WPMY-1 [14]
  inhibition: Active
